Only some compounds are listed: those with a hit (about 2.5% of all), similar ones and a draw of the others.
GalR3 antag: GalR3 antagonists in HEK293 cells, primary screen, cell-based, fluorescence readout; inhibition, % at 3 µM; Galanin receptor type 3 (Homo sapiens), O60755; AID 651719, 2012; HEK293 GalR3-CNG cAMP membrane potential fluorescence; galR3 body fused to GalR1 C-terminus; hit rate 0.44% among 360,000;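 active = inhibition above the screen-wide average plus 3 SD, cut at about 13% in these data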;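 note: forskolin and galanin both at EC90 stimulate the cells; cAMP rise reported by CNG channel membrane potential dye signal; 0% = forskolin plus galanin with DMSO and 100% = forskolin alone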
NR2E3 ag-1: inhibitors of NR2E3-RetCOR corepressor binding, primary screen, NR2E3 agonist project, biochemical, TR-FRET, GST-NR2E3, biotin-RetCOR. Photoreceptor-specific nuclear receptor (Homo sapiens), Q9Y5X4. 1536-well. inhibition of corepressor binding, % at 4.78 µM. hit rate 0.12% among 320,000;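 active = percent inhibition above the cutoff of mean plus 3 SD of all tested compounds, set per screening campaign, cut at about 20% in these data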;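 note: 0% = DMSO wells and 100% = biotin wells as full block of FRET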
Target sequence (Q9Y5X4 whole entry, looked up): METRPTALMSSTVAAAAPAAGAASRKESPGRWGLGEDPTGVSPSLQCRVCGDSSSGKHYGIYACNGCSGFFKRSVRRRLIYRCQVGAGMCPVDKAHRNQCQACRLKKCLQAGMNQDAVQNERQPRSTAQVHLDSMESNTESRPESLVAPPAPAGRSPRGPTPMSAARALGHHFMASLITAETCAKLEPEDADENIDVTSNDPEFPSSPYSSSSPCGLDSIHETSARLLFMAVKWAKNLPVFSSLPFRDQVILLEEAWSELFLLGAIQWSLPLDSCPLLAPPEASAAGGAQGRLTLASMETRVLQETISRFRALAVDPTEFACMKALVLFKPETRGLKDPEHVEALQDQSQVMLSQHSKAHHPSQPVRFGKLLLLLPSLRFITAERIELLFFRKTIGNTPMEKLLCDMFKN
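Material: NR2E3–RetCOR corepressor complex / Incubation: Compound–protein incubation for 5 h at 4 °C / Dosing: compound at 4.8 µM, single dose / Detection: time-resolved FRET / Benchmarks: high control biotin, low control 0.6% DMSO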
NR2E3 ag-2: NR2E3 agonists in two-hybrid cells, primary screen, cell-based, luminescence, CHO-S, Gal4-NCOR/VP16-NR2E3 | luciferase | inhibition of corepressor binding, % at 3.98 µM | hit rate 0.35% among 360,000 | Photoreceptor-specific nuclear receptor (Homo sapiens), Q9Y5X4 | AID 602229, 2012;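 active = inhibition above the mean of all tested compounds plus 3 SD, cut at about 70% in these data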;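 note: 0% = DMSO with NR2E3 transfected cells and 100% = cells lacking NR2E3 construct; higher means lower luciferase signal from less NR2E3 corepressor binding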
MsrA inh: bovine MsrA enzyme inhibitors, primary screen, biochemical, absorbance, HTS | Methionine sulfoxide reductase A (Bos taurus) | purified bovine MsrA, absorbance read-out | inhibition, % at 15.5 µM | hit rate 0.75% among 360,000; in the data active = inhibition above about 4.5%;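 note: 0% = vehicle wells with enzyme and 100% = reference inhibitor wells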
MsrA act: bovine MsrA enzyme activators, primary screen, biochemical, absorbance, HTS. purified bovine MsrA, absorbance read-out. activation, % at 10.6 µM. AID 602163, 2012. hit rate 0.3% among 360,000. Methionine sulfoxide reductase A (Bos taurus); in the data active = activation above about 7.5%;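 note: 0% = vehicle and 100% = reference activator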
NadD block: inhibitors of S. aureus NadD, primary screen, biochemical, colorimetric, uHTS; Nicotinate-nucleotide adenylyltransferase NadD (Staphylococcus aureus N315); AID 602399, 2012; purified NadD enzyme, colorimetric absorbance read-out; hit rate 0.78% among 360,000; inhibition, % at 20 µM; in the data active = inhibition above about 26%
NR2E3 ag conf: NR2E3 agonist confirmation in cells, cell-based, luminescence, CHO-S two-hybrid; shares compounds with NR2E3 ag-2; CHO-S mammalian two-hybrid NR2E3-NCOR, luciferase luminescence; inhibition, % at 3.98 µM; hit rate 51% among 2,300; AID 624378, 2012;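 active = average inhibition above a cutoff equal to the mean inhibition of all tested compounds plus one SD, cut at about 70% in these data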;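 note: 0% = DMSO in NR2E3 cells and 100% = DMSO in cells lacking NR2E3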
VP16 counter: GAL4-VP16 reporter modulators, confirmation, counter-screen for NR2E3 agonist project, cell-based, luminescence, CHO-S, high throughput; inhibition, % at 3.98 µM; AID 624379, 2012; hit rate 29% among 2,300; CHO-S GAL4-VP16 luciferase reporter; shares compounds with NR2E3 ag-2;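 active = mean inhibition above a cutoff equal to the average over all tested compounds plus one standard deviation, cut at about 70% in these data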;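 note: luciferase from a UAS reporter driven by GAL4-VP16 transactivation; 0% = DMSO with VP16-transfected cells and 100% = DMSO with cells lacking VP16; higher means less reporter light so more repression of VP16 activity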
Numbers without * were called inactive.

Cc1ccc(NC(=O)C2CCN(S(=O)(=O)c3ccc(N4CCCC4=O)cc3)CC2)cc1Cl was read as GalR3 antag -4, NR2E3 ag-1 -4, NR2E3 ag-2 107*, MsrA inh 0, MsrA act 1, NadD block 1, NR2E3 ag conf 99* and VP16 counter 91*.
`CC(C)[C@H](CO)N(Cc1cccc(F)c1)c1nc(Nc2cccc(Cl)c2)c2ncn(C(C)C)c2n1` gave GalR3 antag -4, NR2E3 ag-1 2, NR2E3 ag-2 -8, MsrA inh 2, MsrA act 3 and NadD block 9.
For CCCNC(=O)Cn1cccc1C(=O)c1ccccc1 the results were GalR3 antag -2, NR2E3 ag-1 -2, NR2E3 ag-2 89*, MsrA inh 1, MsrA act -11, NadD block 10, NR2E3 ag conf 22 and VP16 counter 11.
Screening O=C1C(=O)N(c2nccs2)C(c2ccccc2)/C1=C(\O)c1ccc2c(c1)OCCO2 (stereo unspecified) returned NR2E3 ag-1 11, NR2E3 ag-2 76*, MsrA act -1, NadD block 1, NR2E3 ag conf 82* and VP16 counter 44.
`N=C1SCC(=O)N1c1ncc(Cc2cccc(Cl)c2)s1` gave GalR3 antag 7, NR2E3 ag-2 100*, MsrA inh 2, MsrA act -6, NadD block 2, NR2E3 ag conf 97* and VP16 counter 42.
For N#Cc1ccc(S(=O)(=O)N2CCN(C(=O)C3CC(=O)N(c4ccc5c(c4)OCCO5)C3)CC2)cc1 (stereo unspecified) the results were GalR3 antag -4, NR2E3 ag-1 4, NR2E3 ag-2 -18, MsrA inh 0, MsrA act 2 and NadD block 2.
`COc1cccc(NC(=O)CN(C)S(=O)(=O)/C=C/c2ccccc2)c1` gave GalR3 antag 4, NR2E3 ag-1 0, NR2E3 ag-2 -6, MsrA inh 0, MsrA act 2 and NadD block -7.
COc1ccc(-c2csc(/C(C#N)=C/Nc3ccc4c(c3)OCCO4)n2)cc1 was read as GalR3 antag -3, NR2E3 ag-1 3, NR2E3 ag-2 -4, MsrA inh -1, MsrA act -5 and NadD block 9.
`COC(/C(=N/O)c1ccc(Cl)cc1)c1ccccc1` (stereo unspecified) gave GalR3 antag -12, NR2E3 ag-1 3, NR2E3 ag-2 59, MsrA inh 2, MsrA act -4, NadD block -7, NR2E3 ag conf 83* and VP16 counter 58.
Cc1ccc(S(=O)(=O)N2CCN(c3ncnc4scc(-c5ccccc5)c34)CC2)cc1 was read as GalR3 antag -4, NR2E3 ag-2 -32, MsrA inh 1, MsrA act 3 and NadD block 14.
For COc1ccccc1CCC(=O)Nc1cccc(S(=O)(=O)N2CCCCCC2)c1 the results were GalR3 antag 2, NR2E3 ag-1 2, NR2E3 ag-2 -12, MsrA inh 0, MsrA act -5 and NadD block -5.
Cc1nnc(N2C(=O)C(=O)/C(=C(/O)c3ccc4c(c3)OCCO4)C2c2ccc(F)cc2)s1 (stereo unspecified) was read as GalR3 antag 1, NR2E3 ag-1 3, NR2E3 ag-2 -21, MsrA inh 1, MsrA act -11 and NadD block 6.
`O=C(CNc1ccc2ccccc2c1)N/N=C/c1ccc(C(=O)O)cc1` gave GalR3 antag 9, NR2E3 ag-1 0, NR2E3 ag-2 -12, MsrA inh 2, MsrA act -9 and NadD block 6.
